Measured values published in ChEMBL document CHEMBL4765233, “From Lead to Drug Candidate: Optimization of 3-(Phenylethynyl)-1H-pyrazolo[3,4-d]pyrimidin-4-amine Derivatives as Agents for the Treatment of Triple Negative Breast Cancer” (J Med Chem, 2016).

Legend:
[1] = Toxicity in SCID mouse xenografted with MDA-MB-231 cells assessed as animal death at 40 mg/kg, po qd for 21 days; type: organism-based; conditions: in vivo, dose 40 mg/kg/day, time 21 day, read-out: Activity
Outline: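 SCID mice aged 5–6 weeks were injected subcutaneously with 100 μL of MDA-MB-231 cells resuspended at 5 × 10^7 per mL. When tumours reached 150–200 mm3, mice were randomised into groups of 3 or 6. Dosing was oral and daily, in sterile water with 25% PEG400 plus 5% DMSO. Side effects were checked daily and body weight every 3 days.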

MDA-MB-435 = assay: Antiproliferative activity against human MDA-MB-435 cells assessed as reduction in cell viability incubated for 72 hrs by MTT assay; type: functional, cell-based; conditions: MDA-MB-435, 72 h
Outline: (§1)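 MTT viability assay. ATCC cell lines were grown in designated medium with 10% FBS at 37 °C, 5% CO2. Cells seeded at 1500−30000 per well and incubated 24 h, then exposed to compound (0−10 μg/mL) for 72 h. MTT added for 2−4 h. Formazan dissolved in DMSO (adherent) or acidified SDS overnight (suspension), absorbance read at 570 nm. Triplicates; IC50 calculated.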

[2] = Toxicity in SCID mouse xenografted with MDA-MB-231 cells assessed as change in body weight at 40 mg/kg, po qd for 21 days and measured every 3 days; type: organism-based; conditions: in vivo, 504 h, dose 40 mg/kg/day, time 21 day
Outline: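 Exponential-phase cells washed and injected subcutaneously (5 × 10^6 cells in 100 μL) into 5–6-week SCID mice. At 150–200 mm3, mice randomised to groups of 6. Oral dosing daily in water with 25% PEG400 and 5% DMSO; paclitaxel 10 mg/kg weekly by tail vein. Body weight measured every 3 days and side effects checked daily.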

MDA-MB-231 [3] = assay: Antiproliferative activity against human MDA-MB-231 cells assessed as reduction in cell viability incubated for 72 hrs by MTT assay; type: functional, cell-based; conditions: MDA-MB-231, 72 h; outline: as §1
HepG2 = assay: Antiproliferative activity against human HepG2 cells assessed as reduction in cell viability incubated for 72 hrs by MTT assay; type: ADME, cell-based; conditions: HepG2, 72 h
MDA-MB-231 [4] = assay: Antitumor activity against human MDA-MB-231 cells xenografted in SCID mouse assessed as tumor growth inhibition at 40 mg/kg, po qd for 21 days and measured every 3 days; type: functional; conditions: MDA-MB-231, po, 504 h, time 21 day
Outline: (§2)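 SCID mice (5−6 weeks) injected subcutaneously with 100 μL of cells at 5 × 10^7/mL. At 150−200 mm3 mice randomized, 6 per group. Oral compounds given in water with 25% PEG400 plus 5% DMSO; paclitaxel given 10 mg/kg/week iv. Tumor volume a×b²/2 and body weight measured every 3 days. Inhibition rate (c−d)/c×100% against vehicle control.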

[5] = Toxicity in SCID mouse xenografted with MDA-MB-231 cells assessed as change in body weight at 40 mg/kg, po qd for 15 days and measured every 3 days; type: organism-based; conditions: in vivo, 360 h, dose 40 mg/kg/day, time 15 day
MDA-MB-231 [6] = assay: Antitumor activity against human MDA-MB-231 cells xenografted in SCID mouse assessed as tumor growth inhibition at 40 mg/kg, po qd for 15 days and measured every 3 days; type: functional; conditions: MDA-MB-231, po, 360 h, time 15 day; outline: as §2
[7] = Toxicity in SCID mouse xenografted with MDA-MB-231 cells assessed as animal death at 40 mg/kg, po qd for 15 days; type: organism-based; conditions: in vivo, dose 40 mg/kg/day, time 15 day, read-out: Activity
[8] = target: Voltage-gated inwardly rectifying potassium channel KCNH2 (Homo sapiens, UniProt Q12809); assay: Inhibition of human ERG expressed in CHO cells at -80 mV holding potential by automated Qpatch electrophysiological assay
Voltage-gated inwardly rectifying potassium channel KCNH2, sequence (Q12809 whole entry): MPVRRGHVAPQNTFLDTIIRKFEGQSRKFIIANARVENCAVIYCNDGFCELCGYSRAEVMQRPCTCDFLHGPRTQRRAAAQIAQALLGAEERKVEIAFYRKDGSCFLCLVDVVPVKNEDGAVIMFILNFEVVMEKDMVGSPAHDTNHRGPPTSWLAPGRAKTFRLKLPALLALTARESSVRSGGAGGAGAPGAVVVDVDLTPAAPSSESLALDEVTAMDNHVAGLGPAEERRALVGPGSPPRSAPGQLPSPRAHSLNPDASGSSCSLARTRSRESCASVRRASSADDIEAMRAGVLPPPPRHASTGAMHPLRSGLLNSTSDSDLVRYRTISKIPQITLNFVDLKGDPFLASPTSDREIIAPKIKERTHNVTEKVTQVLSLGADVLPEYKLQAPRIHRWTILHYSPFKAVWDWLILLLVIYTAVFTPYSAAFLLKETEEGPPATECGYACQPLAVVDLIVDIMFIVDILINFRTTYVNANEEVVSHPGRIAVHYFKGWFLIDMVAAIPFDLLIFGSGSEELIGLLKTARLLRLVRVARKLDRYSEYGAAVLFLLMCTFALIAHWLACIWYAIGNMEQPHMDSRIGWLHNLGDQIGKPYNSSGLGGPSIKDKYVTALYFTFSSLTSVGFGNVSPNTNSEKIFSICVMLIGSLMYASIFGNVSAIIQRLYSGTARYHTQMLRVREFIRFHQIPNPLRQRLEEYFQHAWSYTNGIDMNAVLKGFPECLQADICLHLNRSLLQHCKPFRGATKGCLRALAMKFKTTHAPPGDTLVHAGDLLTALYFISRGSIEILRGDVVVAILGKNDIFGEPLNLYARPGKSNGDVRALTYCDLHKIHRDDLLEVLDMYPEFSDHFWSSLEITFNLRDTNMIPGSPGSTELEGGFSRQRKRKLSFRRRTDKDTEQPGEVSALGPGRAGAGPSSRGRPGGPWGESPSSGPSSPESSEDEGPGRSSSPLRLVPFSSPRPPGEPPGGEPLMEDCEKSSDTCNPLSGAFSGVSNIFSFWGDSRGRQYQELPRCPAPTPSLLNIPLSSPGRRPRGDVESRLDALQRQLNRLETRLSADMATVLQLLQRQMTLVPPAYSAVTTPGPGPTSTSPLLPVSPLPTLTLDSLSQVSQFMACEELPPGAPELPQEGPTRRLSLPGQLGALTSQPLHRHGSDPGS

[9] = Toxicity in SCID mouse xenografted with MDA-MB-231 cells assessed as change in body weight at 20 mg/kg, po qd for 15 days and measured every 3 days; type: organism-based; conditions: in vivo, 360 h, dose 20 mg/kg/day, time 15 day
MDA-MB-231 [10] = assay: Antitumor activity against human MDA-MB-231 cells xenografted in SCID mouse assessed as tumor growth inhibition at 20 mg/kg, po qd for 15 days and measured every 3 days; conditions: MDA-MB-231, po, 360 h, read-out: INH
[11] = Toxicity in SCID mouse xenografted with MDA-MB-231 cells assessed as animal death at 20 mg/kg, po qd for 15 days; type: organism-based; conditions: in vivo, dose 20 mg/kg/day, time 15 day, read-out: Activity
[12] = Tmax in Sprague-Dawley rat at 10 mg/kg, po administered via gavage by LC-MS analysis; type: ADME, organism-based; conditions: in vivo
[13] = AUC (0 to infinity) in Sprague-Dawley rat at 10 mg/kg, po administered via gavage by LC-MS analysis; type: ADME, organism-based; design: time infinity, route oral, dose 10 mg/kg; conditions: in vivo
[14] = AUC (0 to t) in Sprague-Dawley rat at 10 mg/kg, po administered via gavage by LC-MS analysis; type: ADME, organism-based; design: dose 10 mg/kg; conditions: in vivo
[15] = Cmax in Sprague-Dawley rat at 10 mg/kg, po administered via gavage by LC-MS analysis; type: ADME, organism-based; design: route oral, dose 10 mg/kg; conditions: in vivo
[16] = Half-life in Sprague-Dawley rat at 10 mg/kg, po administered via gavage by LC-MS analysis; type: ADME, organism-based; conditions: in vivo
[17] = Acute toxicity in Sprague-Dawley rat assessed as histopathological changes in spleen at 100 mg/kg, po administered as single dose measured after 24 hrs by H and E staining based light microscope analysis; type: organism-based; conditions: in vivo
Outline: (§3)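 Sprague-Dawley rats received a single oral dose of 100 mg/kg in sterile water with 25% (v/v) PEG400 plus 5% DMSO. Organs were examined by histology and immunohistochemistry for pathological changes. Behaviour and side effects were checked daily.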

[18] = Acute toxicity in Sprague-Dawley rat assessed as histopathological changes in liver at 100 mg/kg, po administered as single dose measured after 24 hrs by H and E staining based light microscope analysis; type: organism-based; conditions: in vivo; outline: as §3
[19] = Acute toxicity in Sprague-Dawley rat assessed as histopathological changes in lungs at 100 mg/kg, po administered as single dose measured after 24 hrs by H and E staining based light microscope analysis; type: organism-based; conditions: in vivo; outline: as §3
[20] = Acute toxicity in Sprague-Dawley rat assessed as histopathological changes in kidney at 100 mg/kg, po administered as single dose measured after 24 hrs by H and E staining based light microscope analysis; type: organism-based; conditions: in vivo; outline: as §3
[21] = Acute toxicity in Sprague-Dawley rat assessed as histopathological changes in heart at 100 mg/kg, po administered as single dose measured after 24 hrs by H and E staining based light microscope analysis; type: organism-based; conditions: in vivo; outline: as §3

Structure (SMILES)	mortality at 504 h [1] [%]	IC50 (MDA-MB-435) [nM]	Activity [2] [%]	IC50 (MDA-MB-231 [3]) [nM]	IC50 (HepG2) [nM]	inhibition in vivo at 40 mg/kg/day (MDA-MB-231 [4]) [%]	Activity [5] [%]	inhibition in vivo at 40 mg/kg/day (MDA-MB-231 [6]) [%]	mortality at 360 h [7] [%]	IC50 [8] [nM]	also measured
Cc1ccc(NC(=O)c2cnc(C(C)(C)C)s2)cc1C#Cc1nn(C2CCN(C)CC2)c2ncnc(N)c12	0	20	-5.3	78	> 10000	87	–	–	–	–	–
Cc1ccc(C(=O)Nc2cccc(C(F)(F)F)c2)cc1C#Cc1nn(C2CCN(C)CC2)c2ncnc(N)c12	–	170	–	9	7700	–	-13.2	91.2	0	–	–
Cc1ccc(NC(=O)c2cccc(C(F)(F)F)c2)cc1C#Cc1nn(C[C@@H](C)CO)c2ncnc(N)c12	–	10	–	17	9500	–	-3.2	78.1	0	> 30000	–
Cc1ccc(NC(=O)c2ccc(Cl)cc2)cc1C#Cc1nn(C2CCN(C)CC2)c2ncnc(N)c12	0	111	-16	33	7600	90.1	–	–	–	–	–
COc1ccc(C(=O)Nc2ccc(C)c(C#Cc3nn(C4CCN(C)CC4)c4ncnc(N)c34)c2)cc1C(F)(F)F	0	832	–	24	2200	–	–	–	–	–	–
Cc1ccc(NC(=O)c2cccc(C(F)(F)F)c2)cc1C#Cc1nn(C2CCN(C)CC2)c2ncnc(N)c12	0	80	-3.1	13	> 10000	90.7	–	–	–	600	–
Cc1ccc(NC(=O)c2ccc(Cl)c(C(F)(F)F)c2)cc1C#Cc1nn([C@H]2CC[C@H](O)CC2)c2ncnc(N)c12	–	37	–	16	> 10000	–	-13.4	96.1	0	> 30000	–
Cc1ccc(NC(=O)c2ccc(Cl)c(C(F)(F)F)c2)cc1C#Cc1nn(C[C@H](C)CO)c2ncnc(N)c12	–	323	–	17	> 10000	–	–	–	–	> 30000	–
Cc1ccc(NC(=O)c2ccc(Cl)c(C(F)(F)F)c2)cc1C#Cc1nn(C2CCN(C)CC2)c2ncnc(N)c12	0	27	-6.7	31	> 10000	70.5	–	–	–	–	–
Cc1ccc(NC(=O)c2cccc(C(F)(F)F)c2)cc1C#Cc1nn([C@H]2CC[C@@H](O)CC2)c2ncnc(N)c12	–	–	–	–	7900	–	–	–	–	–	Activity [9]: -2%; inhibition in vivo at 20 mg/kg/day (MDA-MB-231 [10]): 70.2%; mortality at 360 h [11]: 0%
Cc1ccc(NC(=O)c2ccc(C)c(C(F)(F)F)c2)cc1C#Cc1nn(C2CCN(C)CC2)c2ncnc(N)c12	0	40	-4.5	44	> 10000	69.8	–	–	–	–	–
Cc1ccc(NC(=O)c2cccc(C(F)(F)F)c2)cc1C#Cc1nn(C[C@H](C)CO)c2ncnc(N)c12	–	10	–	10	> 10000	–	-8.2	77.3	0	> 30000	–
Cc1ccc(NC(=O)c2ccc(C)c(C(F)(F)F)c2)cc1C#Cc1nn(C[C@H](C)CO)c2ncnc(N)c12	–	61	–	43	> 10000	–	-11.3	97.1	0	> 30000	–
Cc1ccc(NC(=O)c2cccc(C(F)(F)F)c2)cc1C#Cc1nn([C@H]2CC[C@H](O)CC2)c2ncnc(N)c12	–	–	–	–	–	–	3.1	89.1	0	–	Tmax [12]: 6 h; Activity [9]: 3.5%; AUC(0-inf) [13]: 976 ng·h/mL; AUC(0-t) [14]: 960 ng·h/mL; Cmax [15]: 128 ng/mL; inhibition in vivo at 20 mg/kg/day (MDA-MB-231 [10]): 79.6%; mortality at 360 h [11]: 0%; half-life [16]: 4.7 h
CCn1nc(C#Cc2cc(C(=O)Nc3ccc(CN4CCN(C)CC4)c(C(F)(F)F)c3)ccc2C)c2c(N)ncnc21	–	–	–	–	–	–	–	–	–	–	Activity [17]: Toxic; Activity [18]: Toxic; Activity [19]: Toxic; Activity [20]: Toxic; Activity [21]: Toxic
